Laboratory results reported in ChEMBL document CHEMBL4316593 (Eur J Med Chem, 2019).
Activity calls are given as the source filed them. The calls are words filed in the database; no cut-off is given here.

Experiments:
[1] = Inhibition of RTK/PI3K/AKT/mTOR signaling in human U87 cells assessed as down regulation of NLRC5 gene expression at cytotoxic IC50 measured after 48 hrs relative to control; format: cell-based; details: U-87MG ATCC
Procedure, shortened: (§1)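 Cells were exposed for 48hrs at 37°C in humidified 5% CO₂ to the compound at its previously determined IC₅₀, with Cisplatin at its IC₅₀ and an untreated negative control alongside. Each condition was run in triplicate. RNA was isolated from all samples by the same protocol. Genes were called differentially expressed by DESeq2 at q-value < 0.05 and fold change > 1.5.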

LN-229 = experiment: Cell cycle arrest in human LN229 cells assessed as decrease in accumulation at S-phase at cytotoxic IC50 measured after 48 hrs by propidium iodide staining based fluorescence cell imaging analysis; format: functional
Procedure, shortened: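 Cell cycle by PI staining. Cells seeded at 1×10^6 and grown overnight at 37°C, 5% CO₂, then exposed for 48hrs at their IC₅₀ concentration, with DMSO and cisplatin controls. Cells were trypsinized, washed in cold PBS and fixed in 70% ethanol at 4°C for 30 min. They were stained with PI in Triton X-100/RNase for 15 min at 37°C and imaged by fluorescence microscopy. Reported as mean ± S.E.M of triplicates.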

U-87 MG [2] = experiment: Induction of DNA damage in human U87 cells assessed as change in MDM2 gene expression at cytotoxic IC50 measured after 48 hrs […] relative to control; format: functional, U-87MG ATCC
Procedure, shortened: (§2)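 U87 expression profiling. Cells incubated 48hrs at 37°C, 5% CO₂ with the IC₅₀ concentration, alongside a cisplatin and an untreated control, in triplicate. RNA was isolated by one common protocol and profiled. DEGs were called with DESeq2 (q < 0.05, fold change > 1.5) and expressed as fold change versus untreated.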

[3] = Inhibition of RTK/PI3K/AKT/mTOR signaling in human U87 cells assessed as down regulation of BRMS1 gene expression at cytotoxic IC50 measured after 48 hrs relative to control; format: cell-based; details: U-87MG ATCC
Procedure, shortened: (§3)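 U87 cells grown in MEM with 10% FBS at 37°C, 5% CO2. Cells exposed to IC50 of test compound for 48 hrs, alongside untreated and cisplatin controls, each condition in triplicate. RNA isolated and profiled; differential expression called with DESeq2 (q-value < 0.05, fold change > 1.5), fold change versus untreated.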

U-87 MG [4] = experiment: Induction of DNA damage in human U87 cells assessed as change in PLK3 gene expression at cytotoxic IC50 measured after 48 hrs […] relative to control; format: functional, U-87MG ATCC; procedure, shortened: as §2
[5] = Inhibition of RTK/PI3K/AKT/mTOR signaling in human U87 cells assessed as down regulation of CMTM3 gene expression at cytotoxic IC50 measured after 48 hrs relative to control; format: cell-based; details: U-87MG ATCC; procedure, shortened: as §3
U-87 MG [6] = experiment: Cell cycle arrest in human U87 cells assessed as change in ESPL1 gene expression at cytotoxic IC50 measured after 48 hrs […] relative to control; format: functional, U-87MG ATCC; procedure, shortened: as §2
[7] = Inhibition of RTK/PI3K/AKT/mTOR signaling in human U87 cells assessed as down regulation of CDK5RAP2 gene expression at cytotoxic IC50 measured after 48 hrs relative to control; format: cell-based; details: U-87MG ATCC; procedure, shortened: as §3
[8] = Inhibition of RTK/PI3K/AKT/mTOR signaling in human U87 cells assessed as up regulation of UPK1A-AS1 gene expression at cytotoxic IC50 measured after 48 hrs relative to control; format: cell-based; details: U-87MG ATCC
U-87 MG [9] = experiment: Induction of apoptosis in human U87 cells assessed as decrease in caspase-3/7 activation at cytotoxic IC50 measured after 5 hrs by caspase-glo 3/7 luminescence assay relative to control; format: functional, U-87MG ATCC; design: scale not given: the % may be the effect or the level left
Procedure, shortened: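 Cells grown overnight in 96-well format, then given IC50 for 5 hrs at 37°C, 5% CO2, with negative, positive and blank (medium+DMSO+dye) wells. Equilibrated 30 min at room temperature, Caspase-Glo 3/7 reagent added 1:1 in the dark, luminescence read at 1 hr. Fold change = (test−blank)/(control−blank). Triplicate measurements, at least two independent experiments.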

U-87 MG [10] = experiment: Induction of DNA damage in human U87 cells assessed as change in TAOK3 gene expression at cytotoxic IC50 measured after 48 hrs […] relative to control; format: functional, U-87MG ATCC; procedure, shortened: as §3
MEF = experiment: Cytotoxicity against MEF assessed as cell death at 100 uM measured after 48 hrs by trypan blue dye-based cell counting analysis; details: mouse
[11] = Inhibition of RTK/PI3K/AKT/mTOR signaling in human U87 cells assessed as down regulation of PHIP gene expression at cytotoxic IC50 measured after 48 hrs relative to control; format: cell-based; details: U-87MG ATCC; procedure, shortened: as §1
U-87 MG [12] = experiment: Induction of apoptosis in human U87 cells assessed as change in ITPR1 gene expression at cytotoxic IC50 measured after 48 hrs […] relative to control; format: functional, U-87MG ATCC; procedure, shortened: as §3
U-87 MG [13] = experiment: Induction of apoptosis in human U87 cells assessed as change in JUN gene expression at cytotoxic IC50 measured after 48 hrs […] relative to control; format: functional, U-87MG ATCC; procedure, shortened: as §3
[14] = Inhibition of RTK/PI3K/AKT/mTOR signaling in human U87 cells assessed as up regulation of solute carrier family 12 member 9 gene expression at cytotoxic IC50 measured after 48 hrs relative to control; format: cell-based; details: U-87MG ATCC
U-87 MG [15] = experiment: Induction of DNA damage in human U87 cells assessed as change in PCNA gene expression at cytotoxic IC50 measured after 48 hrs […] relative to control; format: functional, U-87MG ATCC; procedure, shortened: as §2
U-87 MG [16] = experiment: Cell cycle arrest in human U87 cells assessed as change in MYC gene expression at cytotoxic IC50 measured after 48 hrs […] relative to control; format: functional, U-87MG ATCC; procedure, shortened: as §2
U-87 MG [17] = experiment: Cell cycle arrest in human U87 cells assessed as change in CDK2 gene expression at cytotoxic IC50 measured after 48 hrs […] relative to control; format: functional, U-87MG ATCC; procedure, shortened: as §2
[18] = Inhibition of RTK/PI3K/AKT/mTOR signaling in human U87 cells assessed as up regulation of retinoic acid receptor alpha gene expression at cytotoxic IC50 measured after 48 hrs relative to control; format: cell-based; details: U-87MG ATCC
[19] = Inhibition of RTK/PI3K/AKT/mTOR signaling in human U87 cells assessed as up regulation of WW domain containing transcription regulator 1 gene expression at cytotoxic IC50 measured after 48 hrs relative to control; format: cell-based; details: U-87MG ATCC
U-87 MG [20] = experiment: Induction of apoptosis in human U87 cells assessed as change in PMAIP1 gene expression at cytotoxic IC50 measured after 48 hrs […] relative to control; format: functional, U-87MG ATCC; procedure, shortened: as §3
[21] = Inhibition of RTK/PI3K/AKT/mTOR signaling in human U87 cells assessed as up regulation of PLD6 gene expression at cytotoxic IC50 measured after 48 hrs relative to control; format: cell-based; details: U-87MG ATCC; procedure, shortened: as §1
[22] = Inhibition of RTK/PI3K/AKT/mTOR signaling in human U87 cells assessed as up regulation of NFATC4 gene expression at cytotoxic IC50 measured after 48 hrs relative to control; format: cell-based; details: U-87MG ATCC; procedure, shortened: as §1
U-87 MG [23] = experiment: Induction of DNA damage in human U87 cells assessed as change in BRIP1 gene expression at cytotoxic IC50 measured after 48 hrs […] relative to control; format: functional, U-87MG ATCC; procedure, shortened: as §2
[24] = Inhibition of RTK/PI3K/AKT/mTOR signaling in human U87 cells assessed as down regulation of DTL gene expression at cytotoxic IC50 measured after 48 hrs relative to control; format: cell-based; details: U-87MG ATCC; procedure, shortened: as §3

## CC(=O)C(=NNc1ccccc1C#N)C(C)=O
[1]
  log2FC: -1.26
LN-229
  Activity: Active
U-87 MG [2]
  fold change (FC): 1.471
[3]
  log2FC: -0.813
U-87 MG [4]
  fold change (FC): 1.714
[5]
  log2FC: -0.716
U-87 MG [6]
  fold change (FC): 2.307
[7]
  log2FC: -0.519
[8]
  log2FC: 2.69
U-87 MG [9]
  Activity: 60.2%
U-87 MG [10]
  fold change (FC): -1.929
MEF
  Activity: < 20%
[11]
  log2FC: -0.753
U-87 MG [12]
  log2FC: -3.437
U-87 MG [13]
  log2FC: -3.064
[14]
  log2FC: 0.907
U-87 MG [15]
  fold change (FC): 1.668
U-87 MG [16]
  fold change (FC): -1.478
U-87 MG [17]
  fold change (FC): 1.392
[18]
  log2FC: 1.04
[19]
  log2FC: 0.981
U-87 MG [20]
  log2FC: 1.102
[21]
  log2FC: 1.77
[22]
  log2FC: 2.89
U-87 MG [23]
  fold change (FC): 2.317
[24]
  log2FC: -1.56
